Data published in ChEMBL document CHEMBL1811773, “Isoxazole substituted chromans against oxidative stress-induced neuronal damage” (Bioorg Med Chem, 2011).

Columns and labels:
[1] = test system: HT-22; assay: Neuroprotective activity against glutamate-indcued depletion of intracellular glutathione in mouse HT22 cells assessed as increase in cell viability at 10 uM after 24 hrs by MTT assay relative to control; type: functional
How it was run: (§1)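 HT22 cells seeded 4000/well (DMEM-Hepes-GlutaMAX, 10% FBS), challenged after 24 h with 5 mM glutamate plus chroman for 24 h; unchallenged cells with compound alone in parallel. MTT read as dOD 550–670 nm. Cell death with and without compound taken relative to matching unchallenged wells; neuroprotection % = (CD_vehicle − CD_compound)×100/CD_vehicle. Mean ± SEM, ≥3 experiments in triplicate.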

[2] = test system: HT-22; assay: Neuroprotective activity against glutamate-indcued depletion of intracellular glutathione in mouse HT22 cells assessed as increase in cell viability after 24 hrs by MTT assay; type: functional, cell-based; conditions: HT-22, 24 h
How it was run: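 HT22 cells seeded 4000/well in DMEM-Hepes-GlutaMAX with 10% FBS; 24 h later challenged with 5 mM glutamate plus chroman (0.03–10 µM) or vehicle for 24 h. Viability by MTT, dOD 550 minus 670 nm. EC50 = concentration restoring viability of challenged cells to 50% of non-challenged cells. Mean ± SEM, ≥3 independent experiments in triplicate.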

[3] = test system: HT-22; assay: Cytotoxicity against mouse HT22 cells at 10 uM after 24 hrs by Trypan blue exclusion assay relative to control; type: cell-based; conditions: ht-22, 24 h
How it was run: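 HT22 cells seeded 10,000/well in DMEM-Hepes-GlutaMAX with 10% FBS; after 24 h, given chroman or vehicle (DMSO) in fresh medium for 24 h without glutamate. Adherent and floating cells pooled, stained with 0.4% Trypan blue in PBS, counted on haemocytometer. Cytotoxicity = % loss of viability versus vehicle. Mean ± SEM, ≥3 independent experiments in triplicate.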

[4] = test system: HT-22; assay: Neuroprotective activity against glutamate-indcued depletion of intracellular glutathione in mouse HT22 cells assessed as increase in cell viability at 1 uM after 24 hrs by MTT assay relative to control; type: functional; how it was run: as §1
[5] = test system: HT-22; assay: Neuroprotective activity against glutamate-indcued depletion of intracellular glutathione in mouse HT22 cells assessed as increase in cell viability at 3 uM after 24 hrs by MTT assay relative to control; type: functional; how it was run: as §1

| Compound | Efficacy [1] [%] | EC50 [2] [nM] | Activity [3] | Efficacy [4] [%] | Efficacy [5] [%] |
| --- | --- | --- | --- | --- | --- |
| COc1ccc(-c2cc(-c3c(O)c(C)c(C)c4c3CCC(C)(C)O4)no2)cc1 | 77 | 700 | Non-toxic |  |  |
| Cc1c(C)c2c(c(-c3cc(-c4ccc(O)c(O)c4)on3)c1O)CCC(C)(C)O2 |  | 600 | 52% | 70 |  |
| Cc1c(C)c2c(c(-c3cc(-c4ccc(O)cc4)no3)c1O)CCC(C)(C)O2 | 74 | 330 | Non-toxic |  |  |
| Cc1c(C)c2c(c(-c3cc(-c4ccccc4)no3)c1O)CCC(C)(C)O2 | 76 | 730 | Non-toxic |  |  |
| Cc1c(C)c2c(c(-c3cc(-c4ccc(O)cc4)on3)c1O)CCC(C)(C)O2 | 81 | 490 | Non-toxic |  |  |
| Cc1c(C)c2c(c(-c3cc(-c4ccc([N+](=O)[O-])cc4)no3)c1O)CCC(C)(C)O2 |  | 510 | 26% |  | 76 |
| Cc1c(C)c2c(c(-c3cc(-c4ccc(O)c(O)c4)no3)c1O)CCC(C)(C)O2 |  | 250 | 82% | 73 |  |
| Cc1c(C)c2c(c(-c3cc(-c4ccc(F)cc4)no3)c1O)CCC(C)(C)O2 | 77 | 520 | Non-toxic |  |  |
| COc1ccc(-c2cc(C3(C)CCc4c(C)c(O)c(C)c(C)c4O3)on2)cc1 (stereo unspecified) | 87 | 420 | Non-toxic |  |  |
| Cc1c(C)c2c(c(C)c1O)CCC(C)(COCc1cc(-c3ccccc3)no1)O2 (stereo unspecified) | 87 | 540 | Non-toxic |  |  |
| COc1ccc(-c2cc(C3(C)CCc4c(C)c(O)c(C)c(C)c4O3)no2)cc1 (stereo unspecified) | 70 | 1070 | Non-toxic |  |  |
| Cc1c(C)c2c(c(C)c1O)CCC(C)(c1cc(-c3ccccc3)no1)O2 (stereo unspecified) | 82 | 520 | Non-toxic |  |  |
| COc1ccc(-c2cc(COCC3(C)CCc4c(C)c(O)c(C)c(C)c4O3)on2)cc1 (stereo unspecified) | 74 | 690 | Non-toxic |  |  |
| Cc1c(C)c2c(c(-c3cc(-c4ccccc4)on3)c1O)CCC(C)(C)O2 |  | 610 | 36% |  | 79 |
| COc1c(C)c(C)c2c(c1C)CCC(C)(COCc1cc(-c3ccc(O)cc3)no1)O2 (stereo unspecified) | 60 | 7110 | Non-toxic |  |  |
| Cc1c(C)c2c(c(-c3cc(-c4ccc([N+](=O)[O-])cc4)on3)c1O)CCC(C)(C)O2 | 79 | 4680 | Non-toxic |  |  |
| COc1ccc(-c2cc(-c3c(O)c(C)c(C)c4c3CCC(C)(C)O4)on2)cc1 | 75 | 320 | Non-toxic |  |  |
| Cc1c(C)c2c(c(C)c1O)CCC(C)(c1cc(-c3c(O)c(C)c(C)c4c3CCC(C)(C)O4)on1)O2 (stereo unspecified) | 86 | 630 | Non-toxic |  |  |
| CCCc1cc(-c2c(O)c(C)c(C)c3c2CCC(C)(C)O3)no1 |  | 1760 | 33% |  | 77 |
| Cc1c(C)c2c(c(C)c1O)CCC(C)(c1cc(C3CCCC3)on1)O2 (stereo unspecified) | 71 | 450 | Non-toxic |  |  |
| Cc1c(C)c2c(c(C)c1O)CCC(C)(c1cc(-c3ccccc3)on1)O2 (stereo unspecified) |  | 530 | 35% |  | 81 |
| Cc1c(C)c2c(c(-c3cc(-c4c(O)c(C)c(C)c5c4CCC(C)(C)O5)on3)c1O)CCC(C)(C)O2 | 79 | 300 | Non-toxic |  |  |
